PAFAH1B3 inh = blocks human PAF acetylhydrolase 1B catalytic subunit 3; Q15102; recombinant PAFAH1B3, FP-rhodamine probe, fluorescence polarization; inhibition, % at 3.39 µM; 340,000 tested, 0.28% active; AID 492972;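 active = inhibition above the screen-wide average of all tested compounds plus 3 SD, cut at about 25% in these data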;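 note: 0% = enzyme with DMSO only and 100% = wells lacking PAFAH1B3 protein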
Apaf-1 inh = inhibitors of human Apaf-1 apoptosome; 330,000 tested, 0.71% active; reconstituted apoptosome caspase-3 activity, DEVD-Rh110 fluorescence; inhibition, % at 20 µM; O14727; AID 489030; active = inhibition of at least 40% at 20 µM;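 note: plate controls were DMSO wells for no effect and DEVD-CHO caspase inhibitor wells for full effect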
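System – cell-free apoptosome with Apaf-1, procaspase-3 and caspase-9 · Buffer or medium – pH 7.5 Hepes buffer with CHAPS, BSA, DTT · Also added – cytochrome c with DEVD-Rh110 · Times – 30 min compound preincubation, 50 min activation, room temperature · Technique – Rh110 fluorescence intensity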
pPAFAH inh = pPAFAH (human) enzyme inhibition. recombinant pPAFAH, FP-rhodamine probe fluorescence polarization. inhibition, % at 3.39 µM. 330,000 tested, 1.5% active;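 active = inhibition above the mean inhibition across the screen plus 3 SD, cut at about 25% in these data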;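 note: inhibitors block binding of the rhodamine activity-based probe so polarization drops; 0% = enzyme with DMSO and 100% = wells lacking pPAFAH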
PAFAH1B2 inh = blocks human PAF acetylhydrolase 1b catalytic subunit 2; P68402; recombinant PAFAH1B2, FP-rhodamine activity probe, fluorescence polarization; inhibition, % at 3.39 µM; 340,000 tested, 1.2% active;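 active = inhibition above the mean of all tested compounds plus 3 SD, cut at about 24% in these data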;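 note: 0% = enzyme with DMSO and 100% = wells lacking PAFAH1B2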
Target sequence (P68402 whole entry, looked up): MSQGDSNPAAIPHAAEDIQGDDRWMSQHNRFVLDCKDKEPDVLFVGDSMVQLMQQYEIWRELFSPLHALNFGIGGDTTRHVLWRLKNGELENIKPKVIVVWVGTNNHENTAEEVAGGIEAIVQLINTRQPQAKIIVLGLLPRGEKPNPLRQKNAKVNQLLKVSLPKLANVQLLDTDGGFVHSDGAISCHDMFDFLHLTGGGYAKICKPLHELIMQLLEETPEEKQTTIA
PAFAH2 FP inh = PAFAH2 (human) inhibition | Q99487 | recombinant PAFAH2, FP-rhodamine activity probe, fluorescence polarization | inhibition, % at 3.39 µM | 340,000 tested, 0.99% active | AID 492956;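 active = inhibition above the mean over all tested compounds plus 3 SD, cut at about 30% in these data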;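 note: inhibitors block probe labeling of enzyme so polarization drops; 0% = enzyme with DMSO and 100% = wells lacking PAFAH2 protein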
PREPL inhibitor = human PREPL enzyme inhibition | Q4J6C6 | recombinant PREPL, fluorescence polarization activity-based probe | inhibition, % at 5.96 µM | 320,000 tested, 0.68% active; in the data active = inhibition above about 43%;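 note: 0% = enzyme with DMSO and 100% = wells lacking enzyme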
pPAFAH confirm = confirmation of human plasma PAF acetylhydrolase (pPAFAH) inhibitors; shares compounds with pPAFAH inh; recombinant pPAFAH, FP-Rh probe fluorescence polarization; inhibition, % at 3.39 µM; 2,300 tested, 72% active; AID 463230;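 active = mean inhibition of the triplicate above the hit cutoff set for the earlier primary screen, cut at about 25% in these data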;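 note: 0% = enzyme with DMSO and 100% = wells lacking pPAFAH enzyme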
The depositor's hits bear a star; nt = no result given. An excerpt weighted towards active compounds, which were near 3.5% of everything screened.

SMILES	PAFAH1B3 inh	Apaf-1 inh	pPAFAH inh	PAFAH1B2 inh	PAFAH2 FP inh	PREPL inhibitor	pPAFAH confirm
COC(=O)C1=C(C)NC(=O)NC1c1ccc(OCC(=O)N2CCCCC2)cc1 (centres undefined)	-2	-5	4	-3	-4	6	nt
O=C(c1ccc(Cl)c(S(=O)(=O)N2CCc3ccccc32)c1)N1CCN(c2ccccc2O)CC1	-1	10	37*	5	5	21	20
N#Cc1cc2c(=O)n3ccccc3nc2n(Cc2ccco2)c1=NC(=O)c1ccco1	10	1	37*	5	-6	8	9
Cc1ccc(S(=O)(=O)N2CCN(C(=O)c3ccc4ccccc4n3)CC2)c(C)c1	1	-5	3	0	-3	5	nt
O=C(COC(=O)c1c(Cl)cccc1Cl)NC1CCCCC1	9	-3	6	4	8	15	nt
CCc1ccc(-c2nc(SCC(=O)c3c(N)n(C4CC4)c(=O)[nH]c3=O)n[nH]2)cc1	0	3	-4	-2	-3	2	nt
Cc1oc2c(c1C(=O)c1ccccc1)C(=O)C(=O)c1ccccc1-2	16	91*	36*	6	34*	36	25*
O=C(COC(=O)/C=C/c1cccc(Br)c1)NCCC1=CCCCC1	-2	8	3	-4	7	-4	nt
CCn1nc([N+](=O)[O-])c(C(C#N)c2nc3cc(C(F)(F)F)ccc3s2)c(Cl)c1=O (centres undefined)	15	7	80*	31*	42*	35	70*
CN(CC(=O)Nc1ccc(Cl)c(Cl)c1)C(=O)C1CCCC1	3	0	-1	2	-1	16	nt
COc1ccc(N(Cc2cc3cccc(C)c3[nH]c2=O)S(=O)(=O)c2ccc(OC)cc2)cc1	8	13	66*	5	5	-15	2
O=C(O)CSc1cc(C(=O)c2ccccc2O)cn2c(=O)c3c(-c4ccccc4)csc3nc12	8	13	65*	-5	-14	20	72*
C=C(C)Cn1c(-c2ccc(OC)cc2)nc2ccccc21	9	9	78*	2	6	-2	12
CCOC(=O)c1[nH]c(COC(=O)CCCOc2ccccc2)c(C(=O)OCC)c1C	nt	18	10	nt	nt	-11	nt
O=C(COC(=O)c1cc2c(s1)CCC2)Nc1ccc(F)cc1	10	22	44*	-1	87*	12	38*
O=C(Oc1nsnc1N1CCOCC1)N1CCOCC1	5	-33	85*	5	31*	0	89*
COc1ccc(/C=C2\SC(N3CCCCC3)=NC2=O)cc1OC	6	-1	7	3	-6	14	nt
Cc1ccc(NS(=O)(=O)c2ccc(N3C(=O)CCC3=O)cc2)cc1	2	-1	23	2	0	-2	nt
Cn1c(CNC(=O)c2ccc(Cl)cc2)nnc1SCC(=O)NC1=NCCS1	10	7	-1	6	0	0	nt
Cc1ccc(CCN2CCN=C2Nc2ccccc2)cc1	-9	-6	2	-1	-2	-4	nt
CCOc1ccc2oc(-c3ccccc3)c(C(N)=O)c2c1	4	12	5	4	-1	11	nt
O=C(N/N=C\c1c(O)ccc2ccccc12)c1cncc(Br)c1	20	-5	41*	7	3	17	58*
COc1ccc(CNC(=O)CN2C(=O)NC3(CCCCCC3)C2=O)cc1	6	-1	61*	5	0	8	5
Cc1ccc(C2C(C#N)=C(N)Oc3c2sc2ccccc32)o1 (centres undefined)	nt	13	38*	nt	nt	35	30*
O=C(O)c1ccccc1C(=O)NCC(O)COc1ccc(Cl)cc1 (centres undefined)	-5	-9	-1	1	-8	-3	nt
CC(C)(C)c1cc(NCCCn2ccnc2)n2ncc(-c3ccc(Cl)cc3)c2n1	5	39	39*	0	4	38	19

Source: PubChem BioAssay (several laboratories)
